Results published in publication PMC7480958 (ACS chemical biology, 2020).

Columns and labels:
proteinase K = proteinase K (Parengyodontium album, UniProt P06873); assay: Protease activity assay, proteinase K; type: biochemical, Engyodontium album
human chymotrypsin = human chymotrypsin (Homo sapiens, UniProt P17538); assay: Protease activity assay, chymotrypsin; type: biochemical; conditions: isoleucine in 1 versus valine in 2 and 3
bovine trypsin = assay: Protease activity assay, trypsin; type: biochemical; conditions: incubated with up to 20 μM
In short: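 Bovine trypsin in DPBS pH 7.4 with 0.01% Tween-20 and 2 mM DTT was preincubated for 30 min at 22°C with an equal volume of 3-fold serial dilutions of the test compound (DMSO stock; final 20 μM to 339 pM). The mix was added to z-Leu-Arg-Arg-AMC (final 100 μM; enzyme 10 nM). AMC fluorescence (360/460 nm) was read every 3 min at 22°C, and the rate (RFU/s) was taken over 30 min.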

[1] = tested on: H-460 lung cancer cell line; assay: H-460 lung cancer cell cytotoxicity assay; type: cell-based; conditions: read-out: Cytotoxic activity IC50

Sequence of human chymotrypsin (P17538 19-263): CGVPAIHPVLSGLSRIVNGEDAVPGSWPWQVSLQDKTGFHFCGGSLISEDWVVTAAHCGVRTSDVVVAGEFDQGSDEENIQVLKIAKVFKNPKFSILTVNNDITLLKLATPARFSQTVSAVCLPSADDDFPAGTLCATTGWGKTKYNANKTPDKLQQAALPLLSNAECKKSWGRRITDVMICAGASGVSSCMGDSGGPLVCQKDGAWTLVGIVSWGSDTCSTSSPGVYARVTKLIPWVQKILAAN
Sequence of proteinase K (P06873 106-384): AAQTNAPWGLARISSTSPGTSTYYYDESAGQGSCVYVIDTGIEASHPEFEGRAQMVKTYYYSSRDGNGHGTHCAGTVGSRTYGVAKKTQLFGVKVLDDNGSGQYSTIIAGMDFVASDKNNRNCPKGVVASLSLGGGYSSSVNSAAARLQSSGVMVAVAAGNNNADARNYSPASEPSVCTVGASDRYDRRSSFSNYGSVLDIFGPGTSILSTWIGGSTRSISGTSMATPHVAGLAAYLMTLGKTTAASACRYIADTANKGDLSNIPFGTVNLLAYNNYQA

SMILES | IC50 (proteinase K) [nM] | Fold reduction in potency for chymotrypsin (human chymotrypsin) [fold] | Inhibition of bovine trypsin (bovine trypsin) | IC50 [1] [nM]
C/C=C1\NC(=O)[C@@H](NC(=O)[C@H](CCC(N)=O)NC(=O)CCCCC)[C@@H](C)OC(=O)[C@H](C(C)C)NC(=O)[C@H](Cc2ccc(O)cc2)N(C)C(=O)[C@H](Cc2ccccc2)N2C(=O)[C@H](CC[C@H]2O)NC1=O [Lyngbyastatin 7, lyngbyastatin 7] | 1570 | – | – | –
C/C=C1\NC(=O)[C@@H](NC(=O)[C@@H](NC(=O)[C@H](C)NC(=O)C/C(C)=C/Cl)[C@@H](C)CC)[C@@H](C)OC(=O)[C@H](C(C)C)NC(=O)[C@H](Cc2ccc(O)cc2)N(C)C(=O)[C@H](Cc2ccccc2)N2C(=O)[C@H](CC[C@H]2O)NC1=O [Tutuilamide A (1), tutuilamide A] | – | 2 | no inhibition | 530 ± 40
C/C=C1\NC(=O)[C@@H](NC(=O)[C@@H](NC(=O)[C@H](C)NC(=O)C/C(C)=C/Cl)C(C)C)[C@@H](C)OC(=O)[C@H](C(C)C)NC(=O)[C@H](Cc2ccc(O)cc2)N(C)C(=O)[C@H](Cc2ccccc2)N2C(=O)[C@H](CC[C@H]2O)NC1=O [Tutuilamide B (2), tutuilamide B] | – | – | no inhibition | 1270 ± 210
C/C=C1\NC(=O)[C@@H](NC(=O)[C@@H](NC(=O)C/C(=C/Cl)CC)C(C)C)[C@@H](C)OC(=O)[C@H](C(C)C)NC(=O)[C@H](Cc2ccc(O)cc2)N(C)C(=O)[C@H](Cc2ccccc2)N2C(=O)[C@H](CC[C@H]2O)NC1=O [Tutuilamide C (3), tutuilamide C] | – | – | no inhibition | 4780 ± 450
